Assay results of several laboratories.
Compare with care: the assays were run in different laboratories.
Cell line: HCT-116
Effect on: cell growth or viability

With `CSc1nc(NC(=S)NCCc2ccccc2)n(-c2ccc(C(=O)O)cc2)n1` the IC50 was 45.8 µM (MTT).
`CC[C@H](C)C(=O)O[C@H]1C[C@@H](C)C=C2C=C[C@H](C)[C@H](CC[C@@H]3C[C@@H](O)CC(=O)O3)[C@H]21` gave an IC50 of 6.79 µg/mL (SRB; 72 h).
`CCn1c(-c2nnc(NC(=O)c3cc4c([nH]c5ccccc54)c(-c4cc(OC)c(OC)c(OC)c4)n3)s2)cc2ccccc21` gave an IC50 of 18.7 µM (MTT; 72 h).
For `O=C(NC(=S)NCc1ccc(CNC(=S)NC(=O)c2ccc3ccccc3c2)cc1)c1ccc2ccccc2c1`, the IC50 was 1.35 µM (48 h).
`COc1cc(Nc2nccc(-c3cnn4nc(OC)ccc34)n2)cc(C(F)(F)F)c1` has an IC50 of 0.55 µM (ATP luminescence).
`CC[C@H](C)C(=O)O[C@H]1C[C@H](O)C=C2C=C[C@H](C)[C@H](CC[C@@H](O)C[C@@H](O)CC(=O)O)[C@H]21` gave an IC50 of 1.57 µg/mL (SRB; 72 h).
The IC50 of `O=C(NC(=S)NCc1ccccc1)c1ccc2ccccc2c1` is reported as 4.55 µM (48 h).
`COc1ccc(NC(=O)Nc2ccc(OCc3nccc(OCC(F)(F)F)c3C)cc2)cc1` gave an IC50 of 19.2 µM (MTT; 72 h).
For `O=C(NC(=S)NC1CCCCC1)c1ccc2ccccc2c1`, the IC50 was 4.62 µM (48 h).
The IC50 of `COc1cccc2c1C(=O)c1c(O)c3c(c(O)c1C2=O)C[C@@](O)(C(=O)CO)C[C@@H]3O[C@H]1C[C@H](N)[C@H](O)[C@H](C)O1` is reported as 0.11 µM (SRB).
`COc1c(C)cnc(COc2ccc(NC(=O)Nc3ccc(Cl)cc3)cc2)c1C` has an IC50 of 19.3 µM (MTT; 72 h).
`CC1=C(O)C(=O)C=C2C1=CC=C1[C@@]2(C)CC[C@@]2(C)[C@@H]3C[C@](C)(C(=O)OCCCCCCO)CC[C@]3(C)CC[C@]12C` has an IC50 of 0.53 µM (MTT; 48 h).
`COCCCOc1ccnc(COc2ccc(NC(=O)Nc3ccc(Cl)c(C(F)(F)F)c3)cc2)c1C` gave an IC50 of 10.1 µM (MTT; 72 h).
With `CC(=O)Oc1ccc2ccc(=O)oc2c1CBr` the IC50 was greater than 20 µM (MTT; 36 h).
For `CSc1nc(N)n(-c2ccc(C(=O)O)cc2)n1`, the IC50 was 61 µM (MTT).
`Cc1cc(C)n(-c2nc(Nc3ccc(Cl)cc3)nc(-n3nc(C)cc3C)n2)n1` gave an IC50 of 11 µM (MTT; 72 h).
The IC50 of `CSc1nc(/N=C/c2cc(Br)ccc2O)n(-c2ccc(C(=O)O)cc2)n1` is reported as 59.4 µM (MTT).
The IC50 of `CC(=O)SCc1cc(=O)oc2cc(O)ccc12` is reported as greater than 20 µM (MTT; 36 h).
`CCNC(=S)NC(=O)c1ccc2ccccc2c1` gave an IC50 of 4.14 µM (48 h).
With `COc1ccc2oc(=O)cc(CSC(C)=O)c2c1` the IC50 was greater than 20 µM (MTT; 36 h).
The IC50 of `CC1=C(O)C(=O)C=C2C1=CC=C1[C@@]2(C)CC[C@@]2(C)[C@@H]3C[C@](C)(C(=O)OCCCn4ccc5ccccc54)CC[C@]3(C)CC[C@]12C` is reported as 2.75 µM (MTT; 48 h).
`NC(=O)NOCCCCCCCCCCCCCCCCCCCC[P+](c1ccccc1)(c1ccccc1)c1ccccc1` has an IC50 of 0.23 µM (imaging).
`Clc1ccc(C[n+]2cn(CCc3ccccc3)c3ccccc32)cc1` gave an IC50 of 18.4 µM (MTT; 72 h).
With `COc1ccnc(COc2ccc(NC(=O)Nc3cc(F)cc(F)c3)cc2)c1OC` the IC50 was 25.7 µM (MTT; 72 h).
With `CC[C@]1(O)C[C@H]2CN(CCc3c([nH]c4ccccc34)[C@@](C(=O)OC)(c3cc4c(cc3OC)N(C=O)[C@H]3[C@@](O)(C(=O)OC)[C@H](OC(C)=O)[C@]5(CC)C=CCN6CC[C@]43[C@@H]65)C2)C1` the IC50 was 0.0017 µM (fluorescence; 72 h).
For `CC1=C(O)C(=O)C=C2C1=CC=C1[C@@]2(C)CC[C@@]2(C)[C@@H]3C[C@](C)(C(=O)OCCCCCO)CC[C@]3(C)CC[C@]12C`, the IC50 was 0.48 µM (MTT; 48 h).
For `COc1cc(CNC(=O)CCCC/C=C/C(C)C)ccc1OCc1cn(-c2ccc(C(F)(F)F)cc2)nn1`, the IC50 was 8.9 µM (SRB).
`CS(=O)(=O)c1nc(N)n(-c2ccc(C(=O)O)cc2)n1` gave an IC50 of 48.5 µM (MTT).
`CCOC(=O)/C=C1\S/C(=N\C(=O)c2ccc3ccccc3c2)N(C2CCCCC2)C1=O` has an IC50 of 11.4 µM (48 h).
For `CNC(=O)c1cc(Oc2ccc(NC(=O)Nc3ccc(Cl)c(C(F)(F)F)c3)cc2)ccn1`, the IC50 was 2.25 µM (MTT; 72 h).
`COc1cc([C@@H]2c3cc4c(cc3[C@@H](O[C@@H]3O[C@@H]5CO[C@@H](C)O[C@H]5[C@H](O)[C@H]3O)[C@H]3COC(=O)[C@H]23)OCO4)cc(OC)c1O` has an IC50 of 23.3 µM (MTS; 48 h).
`COc1ccc(NC(=O)Nc2ccc(OCc3ncc(C)c(OC)c3C)cc2)cc1` gave an IC50 of greater than 100 µM (MTT; 72 h).
`Cc1ccc([P+](CCCCCCCCCCONC(N)=O)(c2ccc(C)cc2)c2ccc(C)cc2)cc1` has an IC50 of 3.7 µM (imaging).
The IC50 of `O=C(Nc1nnc(-c2cc3ccccc3[nH]2)s1)c1cc2c([nH]c3ccccc32)c(-c2ccccc2)n1` is reported as 5.12 µM (MTT; 72 h).
With `O=c1c(O)c(-c2ccc(O)cc2)oc2cc(O)cc(O)c12` the IC50 was 44.7 µM (WST-1; 48 h).
With `COc1ccnc(COc2ccc(NC(=O)Nc3ccc(Cl)c(C(F)(F)F)c3)cc2)c1OC` the IC50 was 18.1 µM (MTT; 72 h).
`Cc1c(O)ccc2ccc(=O)oc12` has an IC50 of greater than 20 µM (MTT; 36 h).
The IC50 of `CC1=C(O)C(=O)C=C2C1=CC=C1[C@@]2(C)CC[C@@]2(C)[C@@H]3C[C@](C)(C(=O)OCCO)CC[C@]3(C)CC[C@]12C` is reported as 0.47 µM (MTT; 48 h).
`O=C(Nc1nnnn1C1CCCCC1)c1ccc2ccccc2c1` has an IC50 of 3.06 µM (48 h).
`Cc1c(OCC(F)(F)F)ccnc1COc1ccc(NC(=O)Nc2ccc(Cl)cc2)cc1` has an IC50 of 3.9 µM (MTT; 72 h).
With `COc1cccc2c1C(=O)c1c(O)c3c(c(O)c1C2=O)C[C@@](O)(C(=O)CO)C[C@@H]3O[C@H]1C[C@H](N)[C@H](O)[C@H](C)O1` the IC50 was 64 µM (MTT).
For `COc1ccc2oc(=O)cc(CCl)c2c1`, the IC50 was greater than 20 µM (MTT; 36 h).
The IC50 of `COc1cccc2c1C(=O)c1c(O)c3c(c(O)c1C2=O)C[C@@](O)(C(=O)CO)C[C@@H]3O[C@H]1C[C@H](N)[C@H](O)[C@H](C)O1` is reported as 1.02 µM (48 h).
`C=CC(=O)N1CCC[C@@H](n2nc(-c3ccc(Oc4ccccc4)cc3)c3c(N)ncnc32)C1` has an IC50 of greater than 10 µM.
`CC1(C)CC[C@]2(C)CC[C@]3(C)C(=CC[C@@H]4[C@@]5(C)CC[C@H](O)C(C)(C)[C@@H]5CC[C@]43C)[C@@H]2C1` has an IC50 of 91.3 µM (WST-1; 48 h).
For `CCn1c(-c2nnc(NC(=O)c3cc4c([nH]c5ccccc54)c(-c4ccc(OC)cc4)n3)s2)cc2ccccc21`, the IC50 was 19.9 µM (MTT; 72 h).
The IC50 of `COc1cc([C@@H]2c3cc4c(cc3[C@@H](O[C@@H]3O[C@@H]5CO[C@@H](C)O[C@H]5[C@H](O)[C@H]3O)[C@H]3COC(=O)[C@H]23)OCO4)cc(OC)c1O` is reported as 18.3 µM (MTS; 72 h).
